According to ChEMBL document CHEMBL3259644, “Dibenzo[1,4,5]thiadiazepine: a hardly-known heterocyclic system with neuroprotective properties of potential usefulness in the treatment of neurodegenerative diseases” (Eur J Med Chem, 2014):

Assays:
[1] = Permeability of the compound by PAMPA; assay type: physicochemical; conditions: read-out: permeability
Summary of the method: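 PAMPA-BBB: filter impregnated with porcine brain lipid in dodecane (20 mg/mL). Compound at 100 µg/mL in PBS pH 7.4:ethanol 70:30 in donor. Acceptor held PBS:ethanol 70:30. Incubated 240 min at 25 °C. Acceptor concentration read by UV-Vis at five wavelengths, in four wells, at least three runs. Mean ± SD. 10 reference drugs validated each run.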

SH-SY5Y [2] = assay: Neuroprotective activity in human SH-SY5Y cells assessed as protection against rotenone-oligomycin-induced toxicity at 3 uM preincubated for 24 hrs before rotenone-oligomycin addition measured after 24 hrs by lactate dehydrogenase release assay; assay type: functional
Summary of the method: (§1)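 Pre-incubation: compound given to cells (10^5/well, serum-free DMEM) for 24 h. Medium then replaced with fresh medium holding compound plus rotenone 30 µM and oligomycin A 10 µM for another 24 h. LDH release read. Protection = 100 minus normalized toxin-induced LDH release above basal. Mean of 4 independent experiments in triplicate.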

SH-SY5Y [3] = assay: Neuroprotective activity in human SH-SY5Y cells assessed as protection against rotenone-oligomycin-induced toxicity at 3 uM co-incubated with rotenone-oligomycin measured after 24 hrs by lactate dehydrogenase release assay; assay type: functional
Summary of the method: (§2)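 Co-incubation: cells (10^5/well, serum-free DMEM) given compound together with rotenone 30 µM plus oligomycin A 10 µM for 24 h. Cell death by LDH release. Protection: basal LDH subtracted from toxin-induced release, normalized to 100%, then subtracted from 100. Mean of 4 independent experiments in triplicate.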

SH-SY5Y [4] = assay: Neuroprotective activity in human SH-SY5Y cells assessed as protection against rotenone-oligomycin-induced toxicity at 1 uM co-incubated with rotenone-oligomycin measured after 24 hrs by lactate dehydrogenase release assay; assay type: functional; summary of the method: as §2
[5] = Cytotoxicity against human SH-SY5Y cells assessed as cell viability at 3 uM after 24 hrs by lactate dehydrogenase release assay; assay type: cell-based; conditions: read-out: Activity
Summary of the method: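 Cells plated at 10^5 per well at least 48 h beforehand, in serum-free DMEM, before confluence. Exposed to compound at 3 µM for 24 h. LDH released to medium measured by colorimetric kit (492/620 nm), expressed as extracellular versus total LDH.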

SH-SY5Y [6] = assay: Neuroprotective activity in human SH-SY5Y cells assessed as protection against rotenone-oligomycin-induced toxicity at 0.3 uM preincubated for 24 hrs before rotenone-oligomycin addition measured after 24 hrs by lactate dehydrogenase release assay; assay type: functional; summary of the method: as §1
SH-SY5Y [7] = assay: Neuroprotective activity in human SH-SY5Y cells assessed as protection against rotenone-oligomycin-induced toxicity at 1 uM preincubated for 24 hrs before rotenone-oligomycin addition measured after 24 hrs by lactate dehydrogenase release assay; assay type: functional; summary of the method: as §1
Cholinesterase = Cholinesterase (Equus caballus, UniProt P81908); assay: Inhibition of horse serum BuChE using butyrylthiocholine as substrate by UV spectroscopic analysis
Cholinesterase, sequence (P81908 whole entry): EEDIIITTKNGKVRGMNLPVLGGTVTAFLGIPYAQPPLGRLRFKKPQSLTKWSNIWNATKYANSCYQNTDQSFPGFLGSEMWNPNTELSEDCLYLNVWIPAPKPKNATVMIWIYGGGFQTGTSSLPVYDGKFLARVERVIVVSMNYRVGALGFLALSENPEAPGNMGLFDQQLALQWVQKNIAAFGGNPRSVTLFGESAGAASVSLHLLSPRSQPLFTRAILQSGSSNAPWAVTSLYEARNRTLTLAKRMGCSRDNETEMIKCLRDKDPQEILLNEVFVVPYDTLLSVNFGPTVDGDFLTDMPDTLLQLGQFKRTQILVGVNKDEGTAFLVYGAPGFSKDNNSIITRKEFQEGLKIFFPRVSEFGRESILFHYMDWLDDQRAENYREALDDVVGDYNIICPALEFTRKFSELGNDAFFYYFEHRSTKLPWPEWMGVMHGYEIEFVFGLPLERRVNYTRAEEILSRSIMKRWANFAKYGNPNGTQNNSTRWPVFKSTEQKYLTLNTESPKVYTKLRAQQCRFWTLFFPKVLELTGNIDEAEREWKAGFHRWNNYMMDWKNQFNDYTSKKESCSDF

SH-SY5Y [8] = assay: Neuroprotective activity in human SH-SY5Y cells assessed as protection against rotenone-oligomycin-induced toxicity at 0.3 uM co-incubated with rotenone-oligomycin measured after 24 hrs by lactate dehydrogenase release assay; assay type: functional; summary of the method: as §2
SH-SY5Y [9] = assay: Antioxidant activity in human SH-SY5Y cells assessed as rotenone-oligomycin-induced sequestering of mitochondrial free radicals at 0.3 uM after 120 mins using DCFH-DA by fluorescence microplate reader analysis; assay type: functional
Summary of the method: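 Intracellular ROS probe: cells grown to confluence, loaded with 10 µM DCFH-DA for 45 min, basal fluorescence read. Rotenone 30 µM, oligomycin A 10 µM and compound 0.3 µM then added together at t = 0. Fluorescence change read after 120 min (ex 485/em 520 nm). Trolox 0.3 µM served as positive control. Mean of 3 independent experiments.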

SH-SY5Y [10] = assay: Inhibition of calcium channel in human SH-SY5Y cells assessed as blockade of K+-evoked cytosolic calcium increase at 3 uM after 15 mins using Fluo-4/AM by fluorescence microplate reader analysis; assay type: cell-based
Summary of the method: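 Confluent cells loaded with Fluo-4/AM 4 µM for 1 h at 37 °C, washed twice in Krebs-Hepes, then 15 min at room temperature. Compound (3 µM) applied 10 min before K+ raised to 70 mM final. Triton X-100 (5%) and MnCl2 (1 mM) gave maximal and basal fluorescence. Nifedipine 3 µM as positive control. Mean of 3 experiments.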

Row | Structure (SMILES) | Papp [1] | Activity (SH-SY5Y [2]) | Activity (SH-SY5Y [3]) | Activity (SH-SY5Y [4]) | viability at 24 h, 3 µM [5] | Activity (SH-SY5Y [6]) | Activity (SH-SY5Y [7]) | IC50 (Cholinesterase) | Activity (SH-SY5Y [8]) | Activity (SH-SY5Y [9]) | inhibition (SH-SY5Y [10])
1 | CC(=O)n1c2ccccc2sc2ccc(Cl)cc2n1C(C)=O | 12.3 ×10⁻⁶ cm/s | 91.1% | 38.3% | 38.3% | 100% | 79.8% | 88.9% | > 100 µM | 9.3% | – | –
2 | CC(=O)n1c2ccccc2sc2cc(C(F)(F)F)ccc2n1C(C)=O | 4 ×10⁻⁶ cm/s | 92.2% | 35.8% | 35% | 100% | 76.4% | 91.1% | > 100 µM | 20.7% | – | –
3 | CC(=O)n1[nH]c2ccc([N+](=O)[O-])cc2sc2ccccc21 | 3.9 ×10⁻⁶ cm/s | 72.7% | 21.9% | 27.8% | 100% | 83.8% | 75.8% | > 100 µM | 26.2% | – | –
4 | Cc1c(C)c2c(c(C)c1O)CCC(C)(C(=O)O)O2 (stereo unspecified) [TROLOX] | – | 56.1% | 55.7% | – | – | – | – | – | – | 22.3% | –
5 | CC(=O)n1c2ccccc2sc2cc(Cl)ccc2n1C(C)=O | 10.1 ×10⁻⁶ cm/s | 81.5% | 63.2% | 59.2% | 100% | 64.8% | 76.6% | > 100 µM | 49% | 24.3% | 21.5%
6 | O=C(CCN1CCCCC1)n1c2ccccc2sc2ccc(Cl)cc2n1C(=O)CCN1CCCCC1 | 5.3 ×10⁻⁶ cm/s | 96.4% | 63% | 55.4% | 100% | 84.6% | 90.4% | > 100 µM | 53% | 18.8% | 16.2%
7 | CN1CCN(CC(=O)n2c3ccccc3sc3ccc(Cl)cc3n2C(=O)CN2CCN(C)CC2)CC1 | 5.9 ×10⁻⁶ cm/s | 97.5% | 35.7% | 42.6% | 100% | 86% | 96.4% | > 100 µM | 50.6% | 24.3% | 9.3%
8 | CN(C)CCC(=O)n1c2ccccc2sc2ccc(Cl)cc2n1C(=O)CCN(C)C | 14.2 ×10⁻⁶ cm/s | 96.1% | 15.9% | 20.4% | 100% | 75.9% | 92.1% | 0.7 µM | 8.1% | – | –
9 | COC(=O)C1=C(C)NC(C)=C(C(=O)OC)C1c1ccccc1[N+](=O)[O-] | – | – | – | – | – | – | – | – | – | – | 47.9%
10 | Clc1ccc2c(c1)Sc1ccccc1N=N2 | 12.3 ×10⁻⁶ cm/s | 84.4% | 38.8% | 31.4% | 100% | 90.3% | 90.2% | > 100 µM | 40.5% | – | –
11 | O=C(CCN1CCCC1)n1c2ccccc2sc2ccc(Cl)cc2n1C(=O)CCN1CCCC1 | 3.7 ×10⁻⁶ cm/s | 92.4% | 32.7% | 45.9% | 100% | 99.3% | 94.6% | > 100 µM | 40.7% | – | –
12 | O=C(CN1CCCCC1)n1c2ccccc2sc2cccc(Cl)c2n1C(=O)CN1CCCCC1 | 7.3 ×10⁻⁶ cm/s | 83.4% | 35.6% | 38.2% | 100% | 90.5% | 83.9% | 0.9 µM | 43.3% | – | –
13 | COc1ccc2c(c1)sc1ccccc1n(C(C)=O)n2C(C)=O | 12.6 ×10⁻⁶ cm/s | 95.7% | 53.8% | 50.1% | 100% | 89.7% | 97% | > 100 µM | 49.9% | 21.6% | 13.1%
